Published values gathered from unrelated publications.
Compare with care: the assays were run in different laboratories.
TAOK1: Serine/threonine-protein kinase TAO1 (TAOK1, Homo sapiens, UniProt Q7L7X3)
TYK2 JH1: Non-receptor tyrosine-protein kinase TYK2, JH1 (TYK2, Homo sapiens, UniProt P29597)
TYK2: Non-receptor tyrosine-protein kinase TYK2 (TYK2, Homo sapiens, UniProt P29597)
MC3R: Melanocortin receptor 3 (MC3R, Homo sapiens, UniProt P41968)

The remaining binding of `C[C@]1(O)CCCN(c2nc(Nc3ccc(S(=O)(=O)N[C@H]4CC[C@H](CN5CCN(c6ccc(C7CCC(=O)NC7=O)cc6F)CC5)CC4)cc3Cl)ncc2C(F)(F)F)C1` (some centres unmarked) is reported as 91% (TAOK1; binding, competition with immobilised ligand; 1 µM).
`C1=C/COCc2cc(ccc2OCCN2CCCC2)Nc2nccc(n2)-c2cccc(c2)COC/1` gave a remaining signal of 52% (TYK2 JH1; cell-free assay; 0.1 µM).
With `CCN1/C(=C/C(C)=O)Sc2ccc(F)cc21` the inhibition was 0% (Type-1 angiotensin II receptor (AGTR1, Homo sapiens, UniProt P30556); ligand displacement, radioligand; 10 µM).
`C#Cc1cc(-c2cc(Nc3nc(N[C@@H](C)c4ccc(F)cn4)ncc3Cl)n[nH]2)ccc1C=O` gave an inhibition of 67.2% (TYK2; enzyme activity, inhibitor; 0.2 µM).
The inhibition of `Cc1cc(O)c(-c2ccc([C@@H](C)CN(C)C)cc2)c2c1[nH]c(=O)c1sccc12` is reported as 1.19% (Cyclin-dependent kinase 6 (CDK6, Homo sapiens, UniProt Q00534); enzyme activity, inhibitor; 0.1 µM).
`CCCCC(=O)Nc1ccc(-c2ccc3ncn(CCC)c(=O)c3c2)cn1` gave a remaining binding of 85% (Calcium/calmodulin-dependent protein kinase type 1B (PNCK, Homo sapiens, UniProt Q6P2M8); binding, competition with immobilised ligand; 0.5 µM).
`CC(=O)N[C@H](CCCNC(=N)N)C(=O)N[C@H]1CSSC[C@@H](C(N)=O)NC(=O)[C@H](Cc2c[nH]c3ccccc23)NC(=O)[C@H](CCCNC(=N)N)NC(=O)[C@@H](Cc2ccccc2)NC(=O)[C@H](Cc2c[nH]cn2)NC(=O)[C@H](CCC(=O)O)NC1=O` has an Emax of 91% (MC3R; cAMP, agonist; CHO-K1).
With `N#Cc1ccc(NC(=O)Nc2ccccc2)cc1` the remaining binding was 99% (TYK2 JH1; cell-free assay, competition with immobilised ligand; 25 µM).
`CCCC[C@H](NC(C)=O)C(=O)N[C@H]1CC(=O)NCCCC[C@@H](C(=O)N2CCC[C@@H]2C(=O)N[C@@H](C(=O)N2CCC[C@@H]2C(N)=O)C(C)C)NC(=O)[C@H](Cc2c[nH]c3ccccc23)NC(=O)[C@H](CCCNC(=N)N)NC(=O)[C@@H](Cc2ccccc2)NC(=O)[C@@H]2CCCN2C1=O` has an Emax of 102% (Melanocyte-stimulating hormone receptor (MC1R, Homo sapiens, UniProt Q01726); cAMP, agonist).
`COc1ccc2oc(-c3ccc4nc(N)oc4c3)c/c(=N\c3ccccc3NC(=O)CCN)c2c1` has a remaining binding of 111% (TYK2; binding; 1 µM).
For `CCCC[C@H](NC(C)=O)C(=O)N[C@@H](C)C(=O)N[C@@H](Cc1c[nH]cn1)C(=O)N[C@@H](Cc1ccccc1)C(=O)N[C@@H](CCCNC(=N)N)C(=O)N[C@H](Cc1c[nH]c2ccccc12)C(=O)N[C@@H](CC(=O)O)C(=O)N[C@@H](CCCNC(=N)N)C(=O)N[C@@H](Cc1ccccc1)C(=O)N[C@@H](C(=O)N1CCC[C@@H]1C(N)=O)C(C)C`, the Emax was 100% (MC3R; cAMP, agonist; CHO-K1).
The inhibition of `Cc1cc2c(C(N)=O)c(N)n(-c3c(C)ccc(O)c3C)c2nc1C` is reported as 100% (Serine/threonine-protein kinase B-raf (BRAF, Homo sapiens, UniProt P15056); enzyme activity, inhibitor, ADP detection; 10 µM).
For `Cc1cc(S(=O)(=O)N[C@H]2CC[C@H](CN3CCN(c4ccc(C5CCC(=O)NC5=O)cc4F)CC3)CC2)ccc1Nc1ncc(C(F)(F)F)c(N2CCC[C@](C)(O)C2)n1` (some centres unmarked), the remaining binding was 72% (TAOK1; binding, competition with immobilised ligand; 1 µM).
`NC/C(=C\F)COc1cccc(Cn2c(=S)[nH]c(=O)c3[nH]cnc32)c1` gave an inhibition of less than 50% (Adenosine receptor A3 (ADORA3, Homo sapiens, UniProt P0DMS8); ligand displacement, radioligand; 10 µM).
